# According to ChEMBL document CHEMBL1782047, “Retinoid receptor subtype-selective modulators through synthetic modifications of RARgamma agonists” (Bioorg Med Chem, 2009):
# Calls of active or inactive are those of the source. The rule behind the calls is not given here.
# Assays:
# Type in all cases: cell-based
# [1] = target: T1, Retinoic acid receptor alpha (Mus musculus, UniProt P11416); experiment: (§1) Antagonist activity at yeast GAL4 fused mouse RARalpha ligand binding domain expressed in HeLa cells assessed as inhibition of TTNPB-induced receptor transactivation by luciferase reporter gene assay
# T1 sequence (P11416 whole entry): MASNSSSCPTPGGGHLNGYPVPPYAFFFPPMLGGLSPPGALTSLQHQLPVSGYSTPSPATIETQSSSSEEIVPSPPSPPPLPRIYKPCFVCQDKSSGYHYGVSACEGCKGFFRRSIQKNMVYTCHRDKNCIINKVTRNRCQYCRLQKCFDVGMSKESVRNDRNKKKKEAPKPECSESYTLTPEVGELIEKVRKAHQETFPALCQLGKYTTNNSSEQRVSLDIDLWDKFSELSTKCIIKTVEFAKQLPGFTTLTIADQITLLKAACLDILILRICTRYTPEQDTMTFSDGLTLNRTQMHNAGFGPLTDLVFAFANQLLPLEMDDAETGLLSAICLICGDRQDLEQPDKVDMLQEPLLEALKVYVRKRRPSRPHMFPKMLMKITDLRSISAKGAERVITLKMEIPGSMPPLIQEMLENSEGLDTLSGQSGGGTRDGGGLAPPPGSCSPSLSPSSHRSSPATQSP
# Procedure, shortened: (§2)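 The Gal4-mRAR fusion HeLa reporter lines [(17m)5-βG-Luc-Neo] were seeded at 160,000 cells/well. After 12 h, cells got 10 nM TTNPB plus rising test-compound concentrations in phenol-red-free DMEM with 5% charcoal-treated FCS for 12 h at 37 °C, 5% CO2. Luciferase in lysates was read luminometrically. Antagonism is the loss of activity relative to TTNPB alone.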
# [2] = target: T2, Retinoic acid receptor gamma (Mus musculus) (UniProt P18911); experiment: Agonist activity at yeast GAL4 fused mouse RARgamma ligand binding domain expressed in HeLa cells assessed as receptor transactivation by luciferase reporter gene assay
# T2 sequence (whole entry): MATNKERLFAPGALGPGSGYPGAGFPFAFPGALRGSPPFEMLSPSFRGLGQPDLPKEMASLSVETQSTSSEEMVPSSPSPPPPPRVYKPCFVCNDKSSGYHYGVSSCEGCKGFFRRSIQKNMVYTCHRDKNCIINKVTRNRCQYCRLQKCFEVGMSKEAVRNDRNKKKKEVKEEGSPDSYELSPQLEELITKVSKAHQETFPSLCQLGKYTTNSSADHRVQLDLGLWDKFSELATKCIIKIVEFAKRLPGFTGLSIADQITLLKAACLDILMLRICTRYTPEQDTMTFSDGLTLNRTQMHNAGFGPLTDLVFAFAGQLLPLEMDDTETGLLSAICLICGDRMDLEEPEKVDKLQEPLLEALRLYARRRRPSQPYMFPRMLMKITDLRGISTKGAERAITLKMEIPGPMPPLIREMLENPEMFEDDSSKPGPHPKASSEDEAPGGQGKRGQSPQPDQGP
# Procedure, shortened: (§3)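 Stably transfected HeLa lines carrying a (17m)5-βG-Luc-Neo reporter and the matching Gal4-mRAR fusion were seeded at 160,000 cells/well. After 12 h, cells were given ligand across a dose range in phenol-red-free DMEM with 5% charcoal-treated FCS and held 12 h at 37 °C, 5% CO2. Lysates were read for luciferase with luciferin, ATP and coenzyme A. Fold induction is compound RLU over vehicle-control RLU.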
# [3] = target: T3, Retinoic acid receptor beta (Mus musculus, UniProt P22605); experiment: (§4) Antagonist activity at yeast GAL4 fused mouse RARbeta ligand binding domain expressed in HeLa cells assessed as inhibition of TTNPB-induced receptor transactivation by luciferase reporter gene assay; procedure, shortened: as §2
# T3 sequence (P22605 whole entry): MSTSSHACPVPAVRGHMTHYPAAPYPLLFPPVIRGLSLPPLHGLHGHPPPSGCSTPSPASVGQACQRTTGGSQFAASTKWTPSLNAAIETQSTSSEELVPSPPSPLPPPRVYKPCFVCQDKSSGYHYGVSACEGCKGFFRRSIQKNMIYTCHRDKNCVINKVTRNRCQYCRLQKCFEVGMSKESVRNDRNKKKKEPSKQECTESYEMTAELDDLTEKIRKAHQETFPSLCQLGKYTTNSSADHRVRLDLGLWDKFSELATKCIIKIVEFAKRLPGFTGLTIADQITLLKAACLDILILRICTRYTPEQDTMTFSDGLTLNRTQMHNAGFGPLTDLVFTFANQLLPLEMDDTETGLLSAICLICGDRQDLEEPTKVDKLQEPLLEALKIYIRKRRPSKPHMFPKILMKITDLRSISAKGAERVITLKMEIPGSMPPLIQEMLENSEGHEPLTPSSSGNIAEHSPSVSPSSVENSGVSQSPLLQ
# [4] = target: T4, Retinoic acid receptor alpha (Mus musculus) (UniProt P11416); experiment: Agonist activity at yeast GAL4 fused mouse RARalpha ligand binding domain expressed in HeLa cells assessed as receptor transactivation by luciferase reporter gene assay; procedure, shortened: as §3
# T4 sequence (whole entry): T1 sequence (P11416 whole entry)
# [5] = target: T5, Retinoic acid receptor gamma (Mus musculus, UniProt P18911); experiment: (§5) Antagonist activity at yeast GAL4 fused mouse RARgamma ligand binding domain expressed in HeLa cells assessed as inhibition of TTNPB-induced receptor transactivation by luciferase reporter gene assay; procedure, shortened: as §2
# T5 sequence (P18911 whole entry): T2 sequence (whole entry)
# [6] = target: T2, Retinoic acid receptor gamma (Mus musculus); experiment: as §5; procedure, shortened: as §2
# [7] = target: T6, Retinoic acid receptor RXR-beta (Homo sapiens) (UniProt P28702); experiment: Antagonist activity at yeast GAL4 fused human RXRbeta ligand binding domain expressed in HeLa cells assessed as inhibition of receptor transactivation by luciferase reporter gene assay
# T6 sequence (whole entry): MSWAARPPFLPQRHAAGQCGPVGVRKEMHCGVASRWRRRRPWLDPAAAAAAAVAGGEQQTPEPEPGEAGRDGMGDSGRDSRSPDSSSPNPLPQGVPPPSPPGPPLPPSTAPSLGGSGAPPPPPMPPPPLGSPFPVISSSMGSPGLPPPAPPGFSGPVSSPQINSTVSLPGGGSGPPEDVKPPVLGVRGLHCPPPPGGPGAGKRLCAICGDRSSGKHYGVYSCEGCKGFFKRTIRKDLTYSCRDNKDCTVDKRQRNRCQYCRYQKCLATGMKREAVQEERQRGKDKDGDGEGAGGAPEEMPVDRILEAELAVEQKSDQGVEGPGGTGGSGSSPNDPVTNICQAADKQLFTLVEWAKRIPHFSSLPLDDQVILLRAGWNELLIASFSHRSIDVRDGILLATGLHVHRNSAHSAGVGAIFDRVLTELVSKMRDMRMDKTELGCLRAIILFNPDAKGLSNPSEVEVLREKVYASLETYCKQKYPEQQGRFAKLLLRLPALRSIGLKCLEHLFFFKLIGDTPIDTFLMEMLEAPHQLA
# [8] = target: T6, Retinoic acid receptor RXR-beta (Homo sapiens); experiment: Agonist activity at yeast GAL4 fused human RXRbeta ligand binding domain expressed in HeLa cells assessed as receptor transactivation by luciferase reporter gene assay
# [9] = target: T4, Retinoic acid receptor alpha (Mus musculus); experiment: as §1; procedure, shortened: as §2
# [10] = target: T7, Retinoic acid receptor beta (Mus musculus) (UniProt P22605); experiment: as §4; procedure, shortened: as §2
# T7 sequence (whole entry): T3 sequence (P22605 whole entry)
Compound,Activity [2],Activity [4],inhibition [6],Activity [8],inhibition [9],inhibition [10],other results
Cc1ccc(C2=CCC(C)(C)c3cc(C(O)/C=C/c4ccc(C(=O)O)cc4)ccc32)cc1 (racemic),inactive,,,,,,IC50 [1]: 400 nM; IC50 [3]: 2000 nM
CC1(C)CC=C(C#Cc2ccccc2)c2ccc(C(O)C(=O)Nc3ccc(C(=O)O)cc3F)cc21 (racemic),inactive,inactive,,,,,
CC1(C)CC=C(C#Cc2ccccc2)c2ccc(C3=NOC(c4ccc(C(=O)O)cc4)C3)cc21 (racemic),,,,,,,IC50 [5]: 3000 nM
Cc1ccc(C2=CCC(C)(C)c3cc(C4=NOC(c5ccc(C(=O)O)cc5)C4)ccc32)cc1 (racemic),,,inactive,,,,
CC1(C)CC=C(c2ccccc2)c2ccc(C(=O)/C=C/c3ccc(C(=O)O)cc3)cc21,Active,Active,,,,,inhibition [7]: Active
CC1(C)CC=C(C#Cc2ccccc2)c2ccc(C(=O)/C=C/c3ccc(C(=O)O)cc3)cc21,Active,Active,,inactive,,,inhibition [7]: Active
Cc1ccc(C2=CCC(C)(C)c3cc(C(=O)C(=O)Nc4ccc(C(=O)O)cc4F)ccc32)cc1,,,Active,Active,Active,Active,
CC1(C)CC=C(c2ccccc2)c2ccc(C3=NOC(c4ccc(C(=O)O)cc4)C3)cc21 (racemic),,,,,,,IC50 [5]: > 10000 nM
CC1(C)CC=C(C#Cc2ccccc2)c2ccc(C(=O)C(=O)Nc3ccc(C(=O)O)cc3F)cc21,,,Active,Active,Active,Active,
CC1(C)CC=C(c2ccccc2)c2ccc(C(=O)C(=O)Nc3ccc(C(=O)O)cc3F)cc21,,,Active,Active,Active,Active,
Cc1ccc(C2=CCC(C)(C)c3cc(C(=O)/C=C/c4ccc(C(=O)O)cc4)ccc32)cc1,,,,,,,IC50 [1]: < 300 nM; IC50 [3]: 400 nM
CC1(C)CC=C(c2ccccc2)c2ccc(C(O)C(=O)Nc3ccc(C(=O)O)cc3F)cc21 (racemic),Active,Active,Active,inactive,Active,Active,
Cc1ccc(C2=CCC(C)(C)c3cc(C(O)C(=O)Nc4ccc(C(=O)O)cc4F)ccc32)cc1 (racemic),inactive,inactive,inactive,inactive,inactive,inactive,
